Experimental data published in ChEMBL document CHEMBL4699656, “Synthesis and structure-activity relationship of coumarins as potent Mcl-1 inhibitors for cancer treatment” (Bioorg Med Chem, 2021).

Each molecule was assayed against Induced myeloid leukemia cell differentiation protein Mcl-1 (Homo sapiens, UniProt Q07820) (assay: Displacement of FAM-Bid peptide from recombinant N-terminal His6x-tagged human Mcl-1 expressed in Escherichia coli BL21 (DE3) incubated for 30 mins by fluorescence polarization assay).
Chain of Induced myeloid leukemia cell differentiation protein Mcl-1 (Q07820 whole entry): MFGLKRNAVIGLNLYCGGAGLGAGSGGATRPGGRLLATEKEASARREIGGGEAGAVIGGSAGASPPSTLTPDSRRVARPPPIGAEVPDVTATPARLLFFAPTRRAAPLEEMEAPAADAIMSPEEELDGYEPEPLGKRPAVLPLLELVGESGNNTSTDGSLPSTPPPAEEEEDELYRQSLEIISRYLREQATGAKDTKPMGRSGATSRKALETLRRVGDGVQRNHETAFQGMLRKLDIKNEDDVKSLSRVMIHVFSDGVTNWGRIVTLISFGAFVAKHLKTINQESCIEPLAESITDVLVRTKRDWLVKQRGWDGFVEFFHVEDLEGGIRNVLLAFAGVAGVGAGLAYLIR
In the case of `O=C(O)Cc1cc(=O)oc2cc(O)c(O)cc12`, the IC50 is reported as 33.7 µM and the Ki is reported as 9.36 µM. With `O=c1cc(-c2ccccc2)c2cc(O)c(O)cc2o1` the IC50 was 3.27 µM and the Ki was 0.65 µM. `Cc1cc(=O)oc2cc(O)c(Cl)cc12` was tested, and the IC50 was 28.6 µM and the Ki was 5.26 µM. For `O=c1cc(CCl)c2ccc(O)c(O)c2o1`, the IC50 was 18.6 µM and the Ki was 3.19 µM. Work on `Cc1cc(=O)oc2c([N+](=O)[O-])c(O)ccc12` yielded an IC50 of 26.3 µM and a Ki of 10.8 µM. With `O=c1cc(CO)c2ccc(O)c(O)c2o1` the IC50 was 32.2 µM and the Ki was 5.67 µM. `Cc1cc(=O)oc2c(CN(C)C)c(O)c(O)cc12` gave an IC50 of 7.39 µM and a Ki of 1.46 µM. Molecule `COc1ccc2c(CCl)cc(=O)oc2c1O` has an IC50 of 30.6 µM and a Ki of 6.59 µM. For `O=c1ccc2cc(O)c(O)c(CN3CCC(O)CC3)c2o1`, the IC50 was 21.8 µM and the Ki was 4.81 µM. `COc1ccc2c(CO)cc(=O)oc2c1O` was tested, and the IC50 was 32.9 µM and the Ki was 7.15 µM. `COc1cc2cc([N+](=O)[O-])c(=O)oc2c([N+](=O)[O-])c1OC` was tested, and the IC50 was 12.2 µM and the Ki was 2.19 µM. With `O=c1cc(CO)c2cc(O)c(O)cc2o1` the IC50 was 4.01 µM and the Ki was 0.76 µM. Work on `CN(C)Cc1c(O)c(O)cc2ccc(=O)oc12` yielded an IC50 of 53.6 µM and a Ki of 11.5 µM. In the case of `COc1ccc2ccc(=O)oc2c1O`, the IC50 is reported as 16.9 µM and the Ki is reported as 7.02 µM. `[N-]=[N+]=NCc1cc(=O)oc2cc(O)c(O)cc12` was tested, and the IC50 was 34.6 µM and the Ki was 9.17 µM. In the case of `COc1ccc2c(C)cc(=O)oc2c1O`, the IC50 is reported as 16.9 µM and the Ki is reported as 2.39 µM. `Cc1cc(=O)oc2c(CN3CCCC3)c(O)c(O)cc12` showed an IC50 of 11.3 µM and a Ki of 2.54 µM. Work on `Cc1cc(=O)oc2c(CN3CCC(O)CC3)c(O)c(O)cc12` yielded an IC50 of 59.2 µM and a Ki of 21.3 µM. Work on `CN(C)Cc1c(O)c(O)cc2oc(=O)ccc12` yielded an IC50 of 19.9 µM and a Ki of 4.79 µM. `O=c1ccc2c(CN3CCC(O)CC3)c(O)c(O)cc2o1` showed an IC50 of 14.7 µM and a Ki of 2.77 µM. Molecule `O=c1cc(C(F)(F)F)c2cc(O)c(O)cc2o1` has an IC50 of 1.21 µM and a Ki of 0.21 µM. Molecule `O=c1cc(CCl)c2cc(O)c(O)cc2o1` has an IC50 of 5.82 µM and a Ki of 1.04 µM. `CCc1cc2c(C)cc(=O)oc2cc1O` gave an IC50 of 30.9 µM and a Ki of 5.47 µM. Work on `Cc1cc(=O)oc2c(O)c(O)ccc12` [4-METHYLDAPHNETIN] yielded an IC50 of 11.2 µM and a Ki of 2.11 µM. Molecule `Cc1cc(=O)oc2cc(O)c(O)cc12` [4-METHYLESCULETIN] has an IC50 of 6.28 µM and a Ki of 1.19 µM. With `O=c1ccc2cc(O)ccc2o1` [6-HYDROXYCOUMARIN] the IC50 was 83.7 µM and the Ki was 23.9 µM. `O=c1ccc2ccccc2o1` [COUMARIN] showed an IC50 of 24.4 µM and a Ki of 4.06 µM. For `O=c1ccc2ccc(O)c(O)c2o1` [DAPHNETIN], the IC50 was 11.8 µM and the Ki was 1.75 µM. With `O=c1ccc2cc(O)c(O)cc2o1` [ESCULETIN] the IC50 was 8.77 µM and the Ki was 1.49 µM. `COc1cc2ccc(=O)oc2c(O)c1O` [FRAXETIN] showed an IC50 of 32.1 µM and a Ki of 5.51 µM. `Cc1cc(=O)oc2cc(O)ccc12` [HYMECROMONE] showed an IC50 of 104 µM and a Ki of 22.1 µM. `COc1cc2oc(=O)ccc2cc1O` [ISOSCOPOLETIN] was tested, and the IC50 was 51.5 µM and the Ki was 15.9 µM. `COc1cc2ccc(=O)oc2cc1OC` [SCOPARONE] gave an IC50 of 25.1 µM and a Ki of 9.54 µM. `COc1cc2ccc(=O)oc2cc1O` [SCOPOLETIN] gave an IC50 of 22.6 µM and a Ki of 13.4 µM. Molecule `O=c1ccc2ccc(O)cc2o1` [UMBELLIFERONE] has an IC50 of 21 µM and a Ki of 3.81 µM.

What follows are molecules tested on A549 (assay: Potentiation of taxol-induced cytotoxicity against human A549 cells assessed as fold reduction in taxol IC50 for inhibition of cell viability measured after 48 hrs by SRB assay).
Type: functional
Procedure, shortened: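 A549 cells in RPMI1640 with 10% FBS at 37°C, 5% CO2. Seeded at 6.5 × 10^3 cells/well and allowed to adhere 24 h. Then exposed 48 h to taxol alone or combined with the Mcl-1 inhibitor (0.0001–100 μM). TCA fixation at 4°C, SRB staining, and Tris-solubilized dye read at 570 nm. Growth inhibition taken relative to control. IC50 reported as mean of triplicates.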
`O=c1cc(C(F)(F)F)c2cc(O)c(O)cc2o1` was tested, and the “fold change (FC)” value was over 10.
